# Bioassay records deposited in PubChem by Broad Institute.
# ARNT-TACC3 inh = disruptors of human ARNT/TACC3 interaction | 390,000 tested, 0.66% active | AID 623870 | inhibition, % at 9.99 µM | AlphaScreen His-ARNT PAS-B/GST-TACC3 binding, luminescence; TACC3 fragment carries E629A point mutation;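 active = mean inhibition of replicates at least 50% and at least half of replicates each reaching 50%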;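 also: 0% = complete ARNT plus TACC3 wells and 100% = ARNT alone without TACC3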
# CAL PDZ FP-1 = inhibitors of human CAL PDZ peptide binding; AID 504414; purified CAL PDZ, TMR-peptide fluorescence polarization, 1 h; 330,000 tested, 0.02% active; inhibition, % at 20 µM;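 active = highest replicate inhibition of at least 40%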;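 also: plate controls were DMSO neutral control wells for no effect and unlabeled competitor peptide control wells for full effect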
#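 Read-out basis: mP drop reported as inhibition | Assay system: Tagged CAL PDZ protein CerCALP, purified | Benchmarks: Unlabelled peptide for full inhibition, DMSO wells as neutral | Schedule: 1 h incubation at room temperature before polarization reading | Buffer or medium: Sodium phosphate/NaCl buffer pH 7.4 with TCEP, IgG, Thesit | Doses: Single point, 20 µM | Measured by: Fluorescence polarization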
# DYRK1A inh = inhibitors of rat Dyrk1A kinase; Q63470; ADP-Glo luminescence, NFATc1 peptide; inhibition, % at 12.5 µM; 310,000 tested, 0.43% active; AID 504441; in the data active = inhibition above about 50%;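 also: plate controls were vehicle with enzyme for no effect and no enzyme for full effect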
# CAL PDZ FP-2 = CAL PDZ (human) peptide binding inhibition | 300,000 tested, 0.92% active | purified CAL PDZ, TMR-peptide fluorescence polarization, 1 h | Q9HD26 | inhibition, % at 24.9 µM;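 active = mean inhibition of at least 30% with at least half of replicates also reaching 30%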;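 also: 0% = DMSO neutral control and 100% = excess unlabeled competitor peptide PRC23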
# ADP-Glo artifact = counter-screen for Dyrk1A inhibitors: ADP-Glo luciferase artifacts; shares compounds with DYRK1A inh; ADP-Glo luciferase artifact assay, no Dyrk1A, luminescence; AC50, µM (titrated, usually from 12 µM), without a hit: at the highest dose activity change, negative = inhibition; 1,300 tested, under 10 active;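 active = fitted half-maximal dose AC50 no more than ten times the top valid tested dose, with luminescence dropping as dose rises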
# Numbers without * were called inactive; · = no result given. Only some compounds are listed: those with a hit (about 1.4% of all), similar ones and a draw of the others.
SMILES,ARNT-TACC3 inh,CAL PDZ FP-1,DYRK1A inh,CAL PDZ FP-2,ADP-Glo artifact
CNC(=O)C[C@@H]1CC[C@H]2[C@H](COc3ccc(NC(=O)NC(C)C)cc3C(=O)N2C)O1,-5,·,·,·,·
O=C(Nc1cccc(S(=O)(=O)N2CCOCC2)c1)c1cccc(S(=O)(=O)N2CCCCC2)c1,5,-5,-7,-2,·
COc1ccc(O)c(-c2cc(-c3ccccc3Cl)[nH]n2)c1,5,1,53*,-5,8%
COc1cc(/C=C2\SC(=O)NC2=O)ccc1Oc1ccc([N+](=O)[O-])cc1[N+](=O)[O-],8,0,77*,-5,10%
COc1ccccc1NC(=S)N/N=C/c1ccc(O)cc1,9,-2,51*,-3,11%
CC(C)C1CCN(C(=O)C2CCC(=O)N(CCc3ccc(Cl)cc3)C2)CC1 (configuration not stated),-8,-3,2,-3,·
COc1ccc(S(=O)(=O)N[C@H]2C=C[C@H](CC(=O)NCc3ccccc3F)O[C@H]2CO)cc1,-14,·,·,·,·
Cc1noc(C)c1NC(=O)Nc1cccc2c1O[C@H](CN(C)S(=O)(=O)c1ccc(Cl)cc1)[C@@H](C)CN([C@H](C)CO)C2=O,4,·,·,·,·
C=CCOC(=O)C1=C(C)NC(=O)NC1c1ccc(Cl)cc1 (configuration not stated),-2,-2,67*,·,6%
Cc1ccccc1C(=O)N1CCN(c2ccc(NC(=O)c3cccc(OC(C)C)c3)cc2)CC1,-4,-2,60*,10,7%
Cn1c(C(=O)NCC2CCCO2)cc2c(=O)n(C)c3ccccc3c21 (configuration not stated),·,-3,55*,5,10%
Cc1cc([N+](=O)[O-])nn1Cc1ccccc1F,-14,-3,51*,-1,12%
O=C(c1cccc2c1-c1ccccc1/C2=N/O)N1CCCCC1,10,-2,60*,-5,10%
O=C(NCCCn1ccnc1)C(=O)NCC1OCCCN1S(=O)(=O)c1ccc(Cl)cc1 (configuration not stated),3,-1,3,-6,·
COc1ccc2c3c([nH]c2c1)C(C)N(CCC(=O)NN)CC3 (configuration not stated),9,-1,74*,3,10%
CC(C)(C)[C@H]1C=C(C(=O)N2CCN(Cc3ccccc3)CC2)O[C@@H](OCCCCO)C1,-3,0,53*,5,11%
C[C@@H]1CN([C@H](C)CO)S(=O)(=O)c2ccc(C#C[C@@H](C)O)cc2O[C@H]1CN(C)C(=O)CN(C)C,-6,·,·,·,·
NCC[C@@H]1CC[C@@H](NC(=O)C2CCCC2)[C@@H](CO)O1,-2,·,·,·,·
C[C@@H]1CN([C@H](C)CO)C(=O)Cc2cc(NS(=O)(=O)c3cccs3)ccc2O[C@@H]1CN(C)C(=O)Nc1ccc(C(F)(F)F)cc1,-30,·,·,·,·
O=C(O)c1cccc2c1/C(=N/O)c1ccccc1-2,4,0,81*,·,9%
CCC(=O)Nc1c(C#N)c2nc3ccccc3nc2n1-c1ccccc1C,11,-1,55*,-2,8%
C[C@H](CO)N1C[C@H](C)[C@H](CN(C)C(=O)c2ccncc2)Oc2ncc(C3=CCCCC3)cc2C1=O,-5,·,·,·,·
Cc1ccc(-c2ccc3c(c2)O[C@H](CN(C)C(=O)Nc2ccc(C(F)(F)F)cc2)[C@H](C)CN([C@@H](C)CO)S3(=O)=O)cc1,8,·,·,·,·
Nc1nc(N)c2c(ccc3nccc32)[nH]1,3,-2,55*,-4,8%
CO[C@@H]1CN(C)C(=O)c2ccc(NS(=O)(=O)c3ccc(Cl)cc3)cc2OC[C@@H](C)NC[C@@H]1C,-3,·,·,·,·
SMILES,ARNT-TACC3 inh,CAL PDZ FP-1,DYRK1A inh,CAL PDZ FP-2,ADP-Glo artifact
O=C1C(C=NCc2ccncc2)=C(O)c2ccccc21,14,0,66*,-4,10%
CN1C(=O)c2cc(NC(=O)c3ccc(F)cc3)ccc2OC[C@@H]2O[C@H](CC(=O)NC3CCC3)CC[C@H]21,0,·,·,·,·
CC(=O)c1ccc(NC(=S)Nc2ccc3cn[nH]c3c2)cc1,0,0,57*,-15,8%
C[C@H]1CN([C@@H](C)CO)C(=O)c2cc(C#Cc3ccccn3)cnc2O[C@H]1CN(C)Cc1ccncc1,1,·,·,·,·
CC(C)(C)[C@@H]1C=C(C(=O)N2CCN(Cc3ccccc3)CC2)O[C@H](OCc2ccc(CO)cc2)C1,3,-2,3,-1,·
CCCn1cnc2scc(-c3ccc(OC)cc3)c2c1=O,-12,-2,60*,·,3%
O=C1CN(C(=O)C2CCC(=O)N(CCc3ccc(Cl)cc3)C2)CCN1 (configuration not stated),-6,-1,54*,-1,6%
CCC(=O)N[C@H]1CC[C@H](CCn2cc(CN(C)C)nn2)O[C@@H]1CO,15,·,·,·,·
COc1ccccc1NC(=O)/C(=C\c1cccnc1)NC(=O)c1ccccc1,-3,-1,-1,-1,·
O=C(NNC1=C(C(=O)C(F)(F)F)CCC1)c1ccccc1O,63*,0,56*,-1,10%
Cc1nnc(NC(=O)c2ccc(F)c(S(=O)(=O)N3CCOCC3)c2)s1,-14,0,2,-3,·
COc1cnc(-c2ccccc2)nc1Oc1ccccc1C,-18,0,2,·,·
COc1ccc(/C=c2\s/c(=C\C(=O)C(C)(C)C)[nH]c2=O)cc1O,10,1,64*,-4,9%
CCn1c(C)nc2cc(C(=O)N/N=C/c3ccc(O)c(O)c3O)ccc21,·,0,21,-3,·
COC(=O)c1c(-c2ccc(S(C)(=O)=O)cc2)sc2ccc(OC)cc12,1,-1,51*,0,10%
CO[C@H]1CN(C)C(=O)c2cc(NC(C)=O)ccc2OC[C@H](C)N(Cc2ccncc2)C[C@@H]1C,-1,·,·,·,·
O=C1c2ccccc2C(=O)C1c1ccccn1,-2,-2,61*,1,12%
CO[C@@H]1CN(C)C(=O)c2cc(NC(=O)c3ccccc3F)ccc2OC[C@@H](C)N(C(=O)c2ccccc2F)C[C@@H]1C,-2,·,·,·,·
CCCNC(=O)[C@@H]1[C@@H](CO)[C@@H]2Cn3c(ccc(-c4ccccc4F)c3=O)[C@H]1N2C(=O)CC,-3,·,·,·,·
N#Cc1cc2c(cc1NC(=O)CCn1cnnn1)OCO2,2,-2,4,-4,·
COCC(=O)Nc1ccc2c(c1)C(=O)N(C)C[C@@H](OC)[C@H](C)CN(C(=O)CC1CC1)[C@@H](C)CO2,2,·,·,·,·
